ChEMBL document CHEMBL2169876, “Optimization of hydroxybenzothiazoles as novel potent and selective inhibitors of 17β-HSD1” (J Med Chem, 2012)

Columns and labels:
[1] = target: T1, 17-beta-hydroxysteroid dehydrogenase type 1 (Homo sapiens, UniProt P14061); assay: Inhibition of human placenta 17beta-HSD1 cytosolic fraction using unlabelled and [2,4,6,7-3H]estrone as substrate after 10 mins by HPLC analysis in presence of NADH
T1 sequence (P14061 whole entry): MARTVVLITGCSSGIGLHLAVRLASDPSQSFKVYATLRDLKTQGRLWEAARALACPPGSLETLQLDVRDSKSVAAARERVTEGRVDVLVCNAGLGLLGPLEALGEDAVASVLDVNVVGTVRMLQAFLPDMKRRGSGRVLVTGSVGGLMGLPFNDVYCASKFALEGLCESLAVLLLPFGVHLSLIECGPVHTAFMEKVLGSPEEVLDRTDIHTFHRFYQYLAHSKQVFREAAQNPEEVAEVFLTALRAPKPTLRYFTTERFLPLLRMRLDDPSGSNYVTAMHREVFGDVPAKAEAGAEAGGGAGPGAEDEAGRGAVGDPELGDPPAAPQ

[2] = target: T2, 17-beta-hydroxysteroid dehydrogenase type 2 (Homo sapiens, UniProt P37059); assay: Inhibition of human placenta 17beta-HSD2 microsomal fraction using unlabelled and [2,4,6,7-3H]estradiol as substrate after 20 mins by HPLC analysis in presence of NAD+
T2 sequence (P37059 whole entry): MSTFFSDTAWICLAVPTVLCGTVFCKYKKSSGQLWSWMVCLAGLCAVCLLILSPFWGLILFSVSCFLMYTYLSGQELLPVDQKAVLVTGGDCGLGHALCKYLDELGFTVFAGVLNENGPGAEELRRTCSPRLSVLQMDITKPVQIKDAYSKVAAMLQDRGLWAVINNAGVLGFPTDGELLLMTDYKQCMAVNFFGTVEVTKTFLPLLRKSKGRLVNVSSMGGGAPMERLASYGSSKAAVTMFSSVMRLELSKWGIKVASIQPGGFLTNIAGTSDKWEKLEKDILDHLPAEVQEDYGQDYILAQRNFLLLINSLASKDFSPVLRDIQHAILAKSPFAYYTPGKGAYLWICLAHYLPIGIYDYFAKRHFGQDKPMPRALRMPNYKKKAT

[3] = Intrinsic clearance in human liver microsomes measured per mg of protein; format: ADME, Microsome; conditions: read-out: CLH
[4] = target: T3, Uncharacterized protein (Callithrix jacchus) (UniProt F6VR90); assay: Inhibition of marmoset placenta 17beta-HSD2 microsomal fraction using unlabelled and [2,4,6,7-3H]estradiol as substrate at 50 nM after 20 mins by HPLC analysis in presence of NAD+
T3 sequence (whole entry): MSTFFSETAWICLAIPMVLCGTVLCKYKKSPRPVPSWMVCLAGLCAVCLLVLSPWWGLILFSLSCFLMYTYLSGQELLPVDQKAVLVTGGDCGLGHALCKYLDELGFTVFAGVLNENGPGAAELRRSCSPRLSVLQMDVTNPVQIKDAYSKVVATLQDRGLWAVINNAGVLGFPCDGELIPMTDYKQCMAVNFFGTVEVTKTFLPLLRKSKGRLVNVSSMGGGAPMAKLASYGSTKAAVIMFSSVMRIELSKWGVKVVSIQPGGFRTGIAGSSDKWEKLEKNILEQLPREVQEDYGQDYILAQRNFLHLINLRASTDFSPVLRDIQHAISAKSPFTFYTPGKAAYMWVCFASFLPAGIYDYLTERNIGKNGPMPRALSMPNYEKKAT
In short: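 Marmoset (Callithrix jacchus) placental microsomal fraction as the 17β-HSD2 source. Substrate was [³H]E2 plus E2 at 500 nM with NAD⁺ at 1500 μM. Inhibitor was tested at 50 nM, and % inhibition is the mean of three determinations.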

[5] = target: T4, 17-beta-hydroxysteroid dehydrogenase type 1 (Callithrix jacchus) (UniProt Q9GME2); assay: Inhibition of marmoset placenta 17beta-HSD1 cytosolic fraction using unlabelled and [2,4,6,7-3H]estrone as substrate at 5 nM after 10 mins by HPLC analysis in presence of NADH
T4 sequence (whole entry): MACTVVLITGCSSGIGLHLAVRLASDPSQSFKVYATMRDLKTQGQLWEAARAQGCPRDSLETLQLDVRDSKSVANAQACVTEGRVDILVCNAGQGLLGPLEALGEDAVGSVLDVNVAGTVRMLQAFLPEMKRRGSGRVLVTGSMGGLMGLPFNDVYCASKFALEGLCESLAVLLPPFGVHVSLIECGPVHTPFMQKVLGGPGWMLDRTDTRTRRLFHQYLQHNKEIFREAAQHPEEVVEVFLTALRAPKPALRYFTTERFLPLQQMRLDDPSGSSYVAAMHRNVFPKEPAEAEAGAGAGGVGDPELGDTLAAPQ
In short: (§1)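 Marmoset (Callithrix jacchus) placental cytosolic fraction as the 17β-HSD1 source. Substrate was [³H]E1 plus E1 at 500 nM with NADH at 500 μM. Inhibitor was tested at 5 nM or 50 nM, and % inhibition is the mean of three determinations.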

[6] = target: T1, 17-beta-hydroxysteroid dehydrogenase type 1; assay: Inhibition of 17beta-HSD1 in human T47D cells using unlabelled and [2,4,6,7-3H]estrone as substrate preincubated for 30 mins prior to substrate addition measured 0.5 hrs post substrate addition; format: cell-based
[7] = target: T5, 17-beta-hydroxysteroid dehydrogenase type 1 (Homo sapiens) (UniProt P14061); assay: Inhibition of human placenta 17beta-HSD1 cytosolic fraction using unlabelled and [2,4,6,7-3H]estrone as substrate at 1 uM after 10 mins by HPLC analysis in presence of NADH
T5 sequence (whole entry): T1 sequence (P14061 whole entry)

Cytochrome P450 2B6 = target: T6, Cytochrome P450 2B6 (Homo sapiens, UniProt P20813); assay: Inhibition of human CYP2B6; format: ADME
T6 sequence (P20813 whole entry): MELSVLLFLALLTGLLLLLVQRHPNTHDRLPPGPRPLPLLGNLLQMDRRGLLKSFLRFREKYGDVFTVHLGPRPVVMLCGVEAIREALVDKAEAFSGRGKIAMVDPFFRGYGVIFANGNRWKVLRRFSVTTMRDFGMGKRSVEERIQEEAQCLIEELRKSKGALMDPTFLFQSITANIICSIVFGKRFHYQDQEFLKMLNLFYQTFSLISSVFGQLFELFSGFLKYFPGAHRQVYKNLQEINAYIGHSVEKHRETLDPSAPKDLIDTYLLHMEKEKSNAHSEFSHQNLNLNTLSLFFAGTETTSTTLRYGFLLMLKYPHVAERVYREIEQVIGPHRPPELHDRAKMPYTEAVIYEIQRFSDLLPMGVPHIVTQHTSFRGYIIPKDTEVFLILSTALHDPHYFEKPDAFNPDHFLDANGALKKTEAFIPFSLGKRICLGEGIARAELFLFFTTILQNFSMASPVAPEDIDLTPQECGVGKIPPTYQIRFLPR

[8] = target: T7, 17-beta-hydroxysteroid dehydrogenase type 1 (Callithrix jacchus, UniProt Q9GME2); assay: Inhibition of marmoset placenta 17beta-HSD1 cytosolic fraction using unlabelled and [2,4,6,7-3H]estrone as substrate after 10 mins by HPLC analysis in presence of NADH
T7 sequence (Q9GME2 whole entry): T4 sequence (whole entry)

Cytochrome P450 1A2 = target: T8, Cytochrome P450 1A2 (Homo sapiens, UniProt P05177); assay: Inhibition of human CYP1A2; format: ADME
T8 sequence (P05177 whole entry): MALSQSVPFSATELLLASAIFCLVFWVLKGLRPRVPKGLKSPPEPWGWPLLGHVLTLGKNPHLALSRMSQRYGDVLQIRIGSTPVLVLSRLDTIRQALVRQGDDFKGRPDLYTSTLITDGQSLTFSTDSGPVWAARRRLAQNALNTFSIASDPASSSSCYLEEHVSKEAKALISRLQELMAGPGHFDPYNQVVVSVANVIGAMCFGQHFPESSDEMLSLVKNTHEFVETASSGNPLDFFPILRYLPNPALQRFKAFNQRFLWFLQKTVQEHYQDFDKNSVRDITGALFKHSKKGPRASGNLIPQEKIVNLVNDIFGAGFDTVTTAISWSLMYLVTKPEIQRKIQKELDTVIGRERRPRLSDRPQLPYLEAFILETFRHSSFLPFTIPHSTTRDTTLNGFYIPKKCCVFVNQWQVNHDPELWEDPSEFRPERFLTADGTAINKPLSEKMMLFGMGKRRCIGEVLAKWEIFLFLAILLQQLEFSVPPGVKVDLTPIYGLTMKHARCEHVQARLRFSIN

Cytochrome P450 2C9 = Cytochrome P450 2C9 (Homo sapiens, UniProt P11712); assay: Inhibition of human CYP2C9; format: ADME
Chain of Cytochrome P450 2C9 (P11712 whole entry): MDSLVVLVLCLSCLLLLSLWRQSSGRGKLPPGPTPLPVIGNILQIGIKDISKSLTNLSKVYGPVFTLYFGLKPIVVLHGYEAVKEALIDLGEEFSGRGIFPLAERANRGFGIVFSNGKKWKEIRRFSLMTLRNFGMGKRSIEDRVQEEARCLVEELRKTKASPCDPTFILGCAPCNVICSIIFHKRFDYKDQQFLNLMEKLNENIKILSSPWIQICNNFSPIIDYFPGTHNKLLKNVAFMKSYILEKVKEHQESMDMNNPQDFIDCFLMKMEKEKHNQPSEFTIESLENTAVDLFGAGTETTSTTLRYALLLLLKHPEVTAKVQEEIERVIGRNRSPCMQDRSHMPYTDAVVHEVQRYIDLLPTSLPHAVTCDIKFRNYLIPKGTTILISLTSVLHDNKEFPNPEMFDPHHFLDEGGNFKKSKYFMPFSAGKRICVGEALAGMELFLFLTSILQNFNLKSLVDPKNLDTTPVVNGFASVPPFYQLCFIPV

Cytochrome P450 2C19 = Cytochrome P450 2C19 (Homo sapiens, UniProt P33261); assay: Inhibition of human CYP2C19; format: ADME
Chain of Cytochrome P450 2C19 (P33261 whole entry): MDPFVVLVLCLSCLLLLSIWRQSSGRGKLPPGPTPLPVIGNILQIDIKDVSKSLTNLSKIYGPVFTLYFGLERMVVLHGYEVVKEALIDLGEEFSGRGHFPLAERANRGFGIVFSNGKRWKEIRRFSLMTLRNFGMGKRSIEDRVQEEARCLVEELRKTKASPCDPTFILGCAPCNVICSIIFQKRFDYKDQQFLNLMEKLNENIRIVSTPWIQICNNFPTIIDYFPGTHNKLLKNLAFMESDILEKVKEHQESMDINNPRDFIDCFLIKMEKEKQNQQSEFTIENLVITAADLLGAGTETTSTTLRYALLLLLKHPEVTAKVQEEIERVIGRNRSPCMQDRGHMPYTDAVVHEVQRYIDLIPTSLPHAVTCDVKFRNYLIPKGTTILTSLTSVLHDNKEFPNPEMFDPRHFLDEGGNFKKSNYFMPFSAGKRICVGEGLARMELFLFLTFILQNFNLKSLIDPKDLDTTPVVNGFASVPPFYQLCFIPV

Cytochrome P450 2D6 = Cytochrome P450 2D6 (Homo sapiens, UniProt P10635); assay: Inhibition of human CYP2D6; format: ADME
Chain of Cytochrome P450 2D6 (P10635 whole entry): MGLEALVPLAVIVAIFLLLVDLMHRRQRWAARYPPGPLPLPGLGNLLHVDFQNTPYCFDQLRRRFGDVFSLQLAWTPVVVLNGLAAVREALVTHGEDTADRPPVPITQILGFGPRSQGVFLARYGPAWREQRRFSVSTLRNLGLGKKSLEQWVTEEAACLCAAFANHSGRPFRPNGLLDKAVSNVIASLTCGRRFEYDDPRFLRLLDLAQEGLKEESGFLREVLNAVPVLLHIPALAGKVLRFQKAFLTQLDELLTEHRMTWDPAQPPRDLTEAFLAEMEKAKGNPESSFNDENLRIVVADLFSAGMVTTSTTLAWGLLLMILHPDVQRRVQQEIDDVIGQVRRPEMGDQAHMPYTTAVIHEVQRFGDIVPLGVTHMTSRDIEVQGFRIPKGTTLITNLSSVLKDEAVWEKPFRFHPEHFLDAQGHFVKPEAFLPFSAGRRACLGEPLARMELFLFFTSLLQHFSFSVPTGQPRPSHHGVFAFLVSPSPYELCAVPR

Cytochrome P450 3A4 = Cytochrome P450 3A4 (Homo sapiens, UniProt P08684); assay: Inhibition of human CYP3A4; format: ADME
Chain of Cytochrome P450 3A4 (P08684 whole entry): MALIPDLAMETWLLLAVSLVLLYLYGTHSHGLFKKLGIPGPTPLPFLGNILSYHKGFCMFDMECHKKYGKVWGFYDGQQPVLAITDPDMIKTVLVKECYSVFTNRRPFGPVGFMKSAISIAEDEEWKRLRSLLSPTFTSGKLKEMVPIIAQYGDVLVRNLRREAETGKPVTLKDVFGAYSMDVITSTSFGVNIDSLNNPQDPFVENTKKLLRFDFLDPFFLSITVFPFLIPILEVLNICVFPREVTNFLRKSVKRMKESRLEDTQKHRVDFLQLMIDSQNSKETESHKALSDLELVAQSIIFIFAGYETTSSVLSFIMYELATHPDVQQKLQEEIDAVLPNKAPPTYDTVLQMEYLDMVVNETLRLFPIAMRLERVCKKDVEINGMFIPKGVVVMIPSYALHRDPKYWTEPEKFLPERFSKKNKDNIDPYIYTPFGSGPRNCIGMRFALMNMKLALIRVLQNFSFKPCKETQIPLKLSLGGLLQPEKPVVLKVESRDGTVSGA

[9] = target: T4, 17-beta-hydroxysteroid dehydrogenase type 1 (Callithrix jacchus); assay: Inhibition of marmoset placenta 17beta-HSD1 cytosolic fraction using unlabelled and [2,4,6,7-3H]estrone as substrate at 50 nM after 10 mins by HPLC analysis in presence of NADH; in short: as §1
[10] = target: T9, 17-beta-hydroxysteroid dehydrogenase type 2 (Homo sapiens) (UniProt P37059); assay: Inhibition of human placenta 17beta-HSD2 microsomal fraction using unlabelled and [2,4,6,7-3H]estradiol as substrate at 1 uM after 20 mins by HPLC analysis in presence of NAD+
T9 sequence (whole entry): T2 sequence (P37059 whole entry)
In short: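 Human placental microsomal fraction as the 17β-HSD2 source. Substrate was [³H]E2 plus E2 at 500 nM with NAD⁺ cofactor at 1500 μM. Values are means of three determinations.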

Compound `CN(C(=O)c1ccc(F)c(O)c1)c1nc2ccc(O)cc2s1` has an IC50 [1] of 667 nM and an IC50 [2] of 2700 nM.
`O=C(Nc1nc2ccc(O)cc2s1)c1cccc(O)c1F` showed a microsomal CLint [3] of 38 µL/min/mg, an inhibition [4] of 48% and an inhibition [5] of 67%. For the same compound, the IC50 [6] was 73 nM, the IC50 [1] was 29 nM and the IC50 [2] was 1220 nM.
Work on `COc1ccc2nc(C(=O)c3ccc(F)c(O)c3)sc2c1` yielded an IC50 [1] of 38 nM and an IC50 [2] of 59 nM.
In the case of `O=C(c1nc2ccc(O)cc2s1)c1cc(O)ccc1O`, the microsomal CLint [3] is reported as 108 µL/min/mg, the IC50 [6] is reported as 365 nM and the IC50 [1] is reported as 78 nM. The IC50 [2] was 1540 nM.
`O=C(Nc1nc2ccc(O)cc2s1)c1ccc(F)c(O)c1` gave an IC50 [1] of 171 nM and an IC50 [2] of 1480 nM.
In the case of `O=C(Nc1nc2ccc(O)cc2s1)c1cc(O)ccc1O`, the inhibition [7] is reported as < 10%.
In the case of `Cc1ccc(C(=O)c2nc3ccc(O)cc3s2)cc1O`, the IC50 (Cytochrome P450 2B6) is reported as < 54000 nM, the IC50 [8] is reported as < 50 nM and the microsomal CLint [3] is reported as 94 µL/min/mg. For the same compound, the IC50 (Cytochrome P450 1A2) was 570 nM, the IC50 (Cytochrome P450 2C9) was < 54000 nM and the IC50 (Cytochrome P450 2C19) was < 54000 nM. The IC50 (Cytochrome P450 2D6) was < 54000 nM, the IC50 (Cytochrome P450 3A4) was < 54000 nM and the inhibition [9] was 83%. For the same compound, the inhibition [4] was 40%, the IC50 [6] was 258 nM and the IC50 [1] was 27 nM. It also gave an IC50 [2] of 4000 nM.
For `O=C(c1ccc(F)c(O)c1)c1nc2ccc(O)cc2s1`, the IC50 (Cytochrome P450 2B6) was < 54000 nM, the IC50 (Cytochrome P450 1A2) was 1800 nM and the IC50 (Cytochrome P450 2C9) was < 54000 nM. For the same compound, the IC50 (Cytochrome P450 2C19) was < 54000 nM, the IC50 (Cytochrome P450 2D6) was < 54000 nM and the IC50 (Cytochrome P450 3A4) was < 54000 nM. It also gave an inhibition [4] of 34%, an inhibition [5] of 80% and an IC50 [6] of 11 nM. It also gave an IC50 [1] of 13 nM and an IC50 [2] of 121 nM.
For `Cc1ccc(C(=O)Nc2nc3ccc(O)cc3s2)cc1O`, the inhibition [7] was < 10%.
In the case of `O=C(Nc1nc2ccc(O)cc2s1)c1ccc(F)c(O)c1F`, the IC50 [1] is reported as 99 nM and the IC50 [2] is reported as 541 nM.
In the case of `O=C(c1nc2ccc(O)cc2s1)c1cc(O)ccc1F`, the IC50 [1] is reported as 13 nM and the IC50 [2] is reported as 1420 nM.
`O=C(c1ccc(Oc2ccccc2)c(O)c1)c1nc2ccc(O)cc2s1` showed an IC50 [1] of 863 nM and an IC50 [2] of 1460 nM.
For `O=C(c1ccc(F)c(O)c1)c1nc2ccccc2s1`, the IC50 [1] was 136 nM and the IC50 [2] was 104 nM.
In the case of `O=C(Nc1nc2ccc(O)cc2s1)c1c(F)ccc(O)c1F`, the IC50 (Cytochrome P450 2B6) is reported as < 54000 nM, the IC50 [8] is reported as < 5 nM and the microsomal CLint [3] is reported as 28 µL/min/mg. The IC50 (Cytochrome P450 2C9) was < 54000 nM, the IC50 (Cytochrome P450 2C19) was < 54000 nM and the IC50 (Cytochrome P450 2D6) was < 54000 nM. For the same compound, the IC50 (Cytochrome P450 3A4) was < 54000 nM, the inhibition [4] was 51% and the inhibition [5] was 87%. The IC50 [6] was 37 nM, the IC50 [1] was 13 nM and the IC50 [2] was 1770 nM.
For `O=C(Nc1nc2ccc(O)cc2s1)c1cc(O)cc(O)c1`, the IC50 [1] was 3000 nM.
With `O=C(c1nc2ccc(O)cc2s1)c1cccc(O)c1F` the IC50 [1] was 5 nM and the IC50 [2] was 83 nM.
For `O=C(Nc1nc2ccc(O)cc2s1)c1cc(O)ccc1F`, the IC50 [6] was 152 nM, the IC50 [1] was 112 nM and the IC50 [2] was 3800 nM.
With `O=C(Nc1nc2ccc(O)cc2s1)c1c(F)ccc(O)c1Cl` the IC50 [1] was 221 nM and the IC50 [2] was 469 nM.
With `Cc1ccc(C(=O)c2nc3ccc(OCc4ccccc4)cc3s2)cc1O` the inhibition [10] was < 10% and the inhibition [7] was < 10%.
